# Laboratory results published in ChEMBL document CHEMBL2311256, “Design and synthesis of biaryl aryl stilbenes/ethylenes as antimicrotubule agents” (Eur J Med Chem, 2013).
# The source made the active and inactive calls. The rule behind the calls is not given here.
# How the values were obtained:
# A549 = experiment: Cytotoxicity against human A549 cells after 48 hrs by MTT assay; format: functional, cell-based; conditions: A549, 48 h
# Outline: (§1)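 Cells given 24 h settling, then 48 h continuous exposure to 1, 10, 100 and 1000 µM in triplicate wells. A549, SK-N-SH and HeLa grown in DMEM with 10% FBS; DU145 in MEM with non-essential amino acids, 1 mM pyruvate, insulin and 10% FBS; all at 37 °C, 5% CO2. Read-out was MTT (60 min, 37 °C), DMSO elution, 560 nm. IC50 = 50% absorbance reduction versus control, mean ± SD of three experiments.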
# DU-145 = experiment: Cytotoxicity against human DU145 cells after 48 hrs by MTT assay; format: functional, cell-based; conditions: DU-145, 48 h; outline: as §1
# Bos taurus = species on record: Bos taurus; experiment: Inhibition of bovine brain tubulin polymerization at 5 uM by fluorescence assay
# HeLa [1] = experiment: Cytotoxicity against human HeLa cells after 48 hrs by MTT assay; format: functional, cell-based; outline: as §1
# SK-N-SH = experiment: Cytotoxicity against human SK-N-SH cells after 48 hrs by MTT assay; format: functional, cell-based; outline: as §1
# HeLa [2] = experiment: Antimitotic activity in human HeLa cells assessed as accumulation at G2/M phase at 10 uM after 24 hrs by flow cytometry analysis (reference value: 19.4%); format: functional
# Outline: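 Cells treated 24 h at 10 µM, trypsin-EDTA harvested, fixed in ice-cold 70% ethanol at 4 °C for 30 min, then stained 30 min in propidium iodide (0.2 mg) plus RNase A (2 mg) per 1 mL. DNA content of 20,000 events measured by flow cytometry, and the percentage of cells in G2/M quantified against untreated and DMSO controls.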
# [3] = Inhibition of bovine brain tubulin polymerization by fluorescence assay; design: species or system Bos taurus
# Tubulin (Homo sapiens) [4] = molecular target: T1, Tubulin (Homo sapiens) (UniProt P68371+Q9H4B7+P0DPH7+P68366+Q13509+Q71U36+P04350+Q3ZCM7+P07437+P68363+Q9BQE3+Q6PEY2+Q13885+Q9BVA1+Q9BUF5); experiment: Inhibition of tubulin polymerization in human HeLa cells assessed as tubulin cytoskeleton at 10 uM after 24 hrs by immunohistochemistry analysis; format: cell-based
# Outline: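 HeLa on coverslips treated 24 h at 10 µM, then fixed in 3.5% formaldehyde/PBS for 10 min and permeabilized with 0.5% Triton X-100/0.05% Tween-20. Blocked in 2% BSA, stained with anti-tubulin (1:200, 4 h, RT) and FITC anti-mouse secondary (1:500, 1 h), DAPI counterstain. Imaged by fluorescence microscopy; five fields of view.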
# HeLa [5] = experiment: Induction of cyclin B1 expression in human HeLa cells at 10 uM after 24 hrs by immunoblotting; format: functional, cell-based
# Outline: (§2)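 HeLa seeded at 1 × 10^5 cells/well and treated 24 h. Cells washed with PBS, lysed in 1X SDS sample buffer, run on SDS-PAGE and transferred to nitrocellulose. Blots probed with anti-cyclin B1 (1:1500) and HRP goat anti-rabbit secondary (1:5000), detected by enhanced chemiluminescence.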
# Tubulin (Homo sapiens) [6] = molecular target: T1, Tubulin (Homo sapiens); experiment: Inhibition of tubulin polymerization in human HeLa cells assessed as tubulin soluble fraction at 10 uM after 24 hrs by immunohistochemistry analysis; format: cell-based
# HeLa [7] = experiment: Induction of cyclin B1 expression in human HeLa cells at 1 uM after 24 hrs by immunoblotting; format: functional, cell-based; outline: as §2
# Tubulin (Homo sapiens) [8] = molecular target: T1, Tubulin (Homo sapiens); experiment: Inhibition of tubulin polymerization in human HeLa cells assessed as tubulin polymerized fraction at 1 uM after 24 hrs by immunohistochemistry analysis; format: cell-based
# Tubulin (Homo sapiens) [9] = molecular target: T1, Tubulin (Homo sapiens); conditions: HeLa, 1 uM
Compound,IC50 (A549),IC50 (DU-145),inhibition (Bos taurus),IC50 (HeLa [1]),IC50 (SK-N-SH),Activity (HeLa [2]),IC50 [3],inhibition (Tubulin (Homo sapiens) [4]),Activity (HeLa [5]),inhibition (Tubulin (Homo sapiens) [6]),Activity (HeLa [7]),inhibition (Tubulin (Homo sapiens) [8]),inhibition (Tubulin (Homo sapiens) [9])
COc1ccc(/C=C/c2cc(OC)c(OC)c(OC)c2-c2ccc(F)c(C)c2)cc1,18 µM,23 µM,48%,17 µM,19 µM,,,,,,,,
COc1ccc(/C=C/c2cc(OC)c(OC)c(OC)c2-c2ccc3ccccc3c2)cc1,14 µM,32 µM,50%,13 µM,16 µM,,,,,,,,
C=C(c1ccccc1)c1cc(OC)c(OC)c(OC)c1-c1ccccc1,17 µM,36 µM,40%,42 µM,34 µM,,,,,,,,
C=C(c1ccc(OC)cc1)c1cc(OC)c(OC)c(OC)c1-c1ccc(C(C)(C)C)cc1,27 µM,39 µM,23%,39 µM,24 µM,,,,,,,,
COc1ccc(/C=C/c2cc(OC)c(OC)c(OC)c2-c2ccc3c(c2)OCO3)cc1,6.3 µM,7.3 µM,62%,8.7 µM,8 µM,73.02%,6.8 µM,Active,Active,Active,,,
C=C(c1ccc(C)cc1)c1cc(OC)c(OC)c(OC)c1-c1ccccc1,35 µM,28 µM,32%,28 µM,31 µM,,,,,,,,
COc1cc(/C=C/c2ccc(C)cc2)c(-c2ccccc2)c(OC)c1OC,54 µM,101 µM,47%,45 µM,31 µM,,,,,,,,
COc1ccc(/C=C/c2cc(OC)c(OC)c(OC)c2-c2ccc(F)c(F)c2)cc1,7.5 µM,7.5 µM,55%,9.2 µM,6.9 µM,71.16%,9.2 µM,Active,Active,,,,
C=C(c1ccc(OC)cc1)c1cc(OC)c(OC)c(OC)c1-c1ccc(F)c(F)c1,6.5 µM,6.8 µM,53%,5.9 µM,7.5 µM,70.02%,11.2 µM,Active,Active,,,,
COc1ccc(/C=C/c2cc(OC)c(OC)c(OC)c2-c2ccc(Cl)cc2)cc1,30 µM,35 µM,26%,49 µM,15 µM,,,,,,,,
C=C(c1ccc(OC)cc1)c1cc(OC)c(OC)c(OC)c1-c1ccc2c(c1)OCO2,5 µM,6 µM,56%,5.4 µM,6.1 µM,73%,8.6 µM,Active,Active,Active,,,
C=C(c1ccc(OC)cc1)c1cc(OC)c(OC)c(OC)c1-c1ccccc1,22 µM,8 µM,49%,11 µM,31 µM,,,,,,,,
C=C(c1ccc(C(F)(F)F)cc1)c1cc(OC)c(OC)c(OC)c1-c1ccccc1,48 µM,31 µM,49%,32 µM,13 µM,,,,,,,,
CC(=O)O[C@H]1C(=O)[C@@]2(C)[C@H]([C@H](OC(=O)c3ccccc3)[C@]3(O)C[C@H](OC(=O)[C@H](O)[C@@H](NC(=O)c4ccccc4)c4ccccc4)C(C)=C1C3(C)C)[C@]1(OC(C)=O)CO[C@@H]1C[C@@H]2O,,,,,,,,,,,Active,Active,
COc1ccc(/C=C/c2cc(OC)c(OC)c(OC)c2-c2ccc(OC)c(OC)c2)cc1,28 µM,34 µM,33%,45 µM,42 µM,,,,,,,,
COc1ccc(/C=C/c2cc(OC)c(OC)c(OC)c2-c2ccc(OC)cc2)cc1,35 µM,34 µM,20%,19 µM,36 µM,,,,,,,,
C=C(c1ccc(OC)cc1)c1cc(OC)c(OC)c(OC)c1-c1ccc2ccccc2c1,15 µM,46 µM,21%,35 µM,6 µM,,,,,,,,
C=C(c1ccc(OC)cc1)c1cc(OC)c(OC)c(OC)c1-c1ccc(Cl)cc1,29 µM,33 µM,40%,30 µM,15 µM,,,,,,,,
COC(=O)Nc1nc2cc(C(=O)c3cccs3)ccc2[nH]1,,,,,,,,,,,,,Active
COc1ccc(/C=C/c2cc(OC)c(OC)c(OC)c2-c2ccccc2)cc1,36 µM,51 µM,22%,26 µM,11 µM,,,,,,,,
COc1ccc(/C=C/c2cc(OC)c(OC)c(OC)c2-c2ccc(C(C)(C)C)cc2)cc1,32 µM,45 µM,33%,28 µM,30 µM,,,,,,,,
C=C(c1ccc(Cl)cc1)c1cc(OC)c(OC)c(OC)c1-c1ccccc1,40 µM,29 µM,51%,34 µM,25 µM,,,,,,,,
COc1cc(/C=C/c2ccccc2)c(-c2ccccc2)c(OC)c1OC,79 µM,82 µM,41%,89 µM,63 µM,,,,,,,,
C=C(c1ccc(OC)cc1)c1cc(OC)c(OC)c(OC)c1-c1ccc(OC)cc1,14 µM,37 µM,40%,72 µM,75 µM,,,,,,,,
